Measurements as given in ChEMBL document CHEMBL1150822, “Additional bioactive Lyso-PAF congeners from the sponge Spirastrella abata” (J Nat Prod, 2001).
Converted amounts (≈) assume the structure as drawn. The source made the active and inactive calls. The calls are words filed in the database; no cut-off is given here.

Columns and labels:
[1] = system: SK-MEL-2 (Homo sapiens); assay: Cytotoxicity against human SK-MEL-2 cells after 48 hrs by SRB assay; conditions: SK-MEL-2, 48 h, read-out: ED50 (the source's name)
[2] = system: SK-OV-3; assay: Cytotoxicity against human SKOV3 cells after 48 hrs by SRB assay; type: functional; conditions: SK-OV-3, 48 h, read-out: ED50 (the source's name)
How it was run: (§1)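 Rapidly growing cells were harvested and seeded at (1-2) × 10^4 cells/well, then preincubated for 24 h. Compounds dissolved in culture medium were added in triplicate, and cells were incubated for 48 h at 37 °C under 5% CO2. Cells were fixed with cold TCA and stained with 0.4% SRB in 1% acetic acid. Bound dye was solubilized in 10 mM unbuffered Tris base and absorbance read at 520 nm.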

[3] = system: XF498; assay: Cytotoxicity against human XF498 cells after 48 hrs by SRB assay; type: functional; conditions: XF498, 48 h, read-out: ED50 (the source's name)
How it was run: as §1

[4] = (§2) Inhibition of cholesterol biosynthesis in human Chang cells; type: functional, cell-based
[5] = system: HCT-15; assay: Cytotoxicity against human HCT15 cells after 48 hrs by SRB assay; type: functional; conditions: HCT-15, 48 h, read-out: ED50 (the source's name)
How it was run: as §1

[6] = system: A549; assay: Cytotoxicity against human A549 cells after 48 hrs by SRB assay; type: functional; conditions: A549, 48 h, read-out: ED50 (the source's name)
How it was run: as §1

[7] = system: Chang; assay: as §2; type: functional, cell-based

Row | Structure (SMILES) | EC50 [1] | EC50 [2] | EC50 [3] | IC50 [4] | EC50 [5] | EC50 [6] | Activity [7]
1 | CCCCCCCCCCC/C=C\CCCOC[C@H](O)COP(=O)([O-])OCC[N+](C)(C)C | > 30 µg/mL | > 30 µg/mL | > 30 µg/mL | 118 µg/mL (≈ 246 µM) | > 30 µg/mL | > 30 µg/mL | –
2 | CCCCCCCCCCC/C=C\CC(COC[C@H](O)COP(=O)([O-])OCC[N+](C)(C)C)OC (some centres undefined) | 3.8 µg/mL (≈ 7.46 µM) | 5.9 µg/mL (≈ 11.6 µM) | 4 µg/mL (≈ 7.85 µM) | – | 3.7 µg/mL (≈ 7.26 µM) | 6.3 µg/mL (≈ 12.4 µM) | –
3 | COc1cccc2c1C(=O)c1c(O)c3c(c(O)c1C2=O)C[C@@](O)(C(=O)CO)C[C@@H]3O[C@H]1C[C@H](N)[C@H](O)[C@H](C)O1 [DOXORUBICIN] | 0.02 µg/mL (≈ 0.0368 µM) | 0.11 µg/mL (≈ 0.202 µM) | 0.08 µg/mL (≈ 0.147 µM) | – | 0.04 µg/mL (≈ 0.0736 µM) | 0.02 µg/mL (≈ 0.0368 µM) | –
4 | CCCCCCCCCCCC/C=C\CCOC[C@H](O)COP(=O)([O-])OCC[N+](C)(C)C | > 30 µg/mL | > 30 µg/mL | > 30 µg/mL | 102 µg/mL (≈ 213 µM) | > 30 µg/mL | > 30 µg/mL | –
5 | CCCCCCCCCCCCCCC(COC[C@H](O)COP(=O)([O-])OCC[N+](C)(C)C)OC (some centres undefined) | 5.2 µg/mL (≈ 10.2 µM) | 5.7 µg/mL (≈ 11.1 µM) | 4.5 µg/mL (≈ 8.79 µM) | – | 5 µg/mL (≈ 9.77 µM) | 5.8 µg/mL (≈ 11.3 µM) | inactive
6 | CCCCCCCCCCCCCCCCOC[C@@H](O)COP(=O)([O-])OCC[N+](C)(C)C | 5.4 µg/mL (≈ 11.2 µM) | 4.9 µg/mL (≈ 10.2 µM) | 4.9 µg/mL (≈ 10.2 µM) | – | 5.4 µg/mL (≈ 11.2 µM) | 5.5 µg/mL (≈ 11.4 µM) | inactive
